Activity calls are given as the source filed them. No cut-off for these calls is given here.
How the values were obtained:
[1] = tested on: HL-60; assay: Cytotoxicity against human HL60 cells incubated for 3 days by CellTiter-Glo luminescent assay; assay type: functional, cell-based; conditions: HL-60, 72 h
Procedure, shortened: (§1)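 CellTiter-Glo viability read-out on leukemia cell lines. IC50 reported as the average of triplicates.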

[2] = tested on: KG-1; assay: Cytotoxicity against human KG1 cells incubated for 3 days by CellTiter-Glo luminescent assay; assay type: functional, cell-based; conditions: KG-1, 72 h; procedure, shortened: as §1
[3] = Inhibition of KIX-RLucC fused CBP (unknown origin) binding to KID-RLucN fused CREB (unknown origin) transfected in human HEK293 cells preincubated with compound 30 mins before forskolin addition and measured after 90 mins in presence of coelenterazine by split Renilla luciferase complementation assay
[4] = tested on: Bone marrow cell; assay: Cytotoxicity against human bone marrow cells incubated for 3 days by CellTiter-Glo luminescent assay; assay type: cell-based; conditions: 72 h
[5] = Metabolic stability in human liver microsomes assessed as half life in presence of NADPH by LC-MS/MS analysis; assay type: ADME, Microsome
[6] = Metabolic stability in mouse liver microsomes assessed as half life in presence of NADPH by LC-MS/MS analysis; assay type: ADME, Microsome
[7] = tested on: Jurkat; assay: Cytotoxicity against human Jurkat cells incubated for 3 days by CellTiter-Glo luminescent assay; assay type: functional, cell-based; conditions: 72 h; procedure, shortened: as §1
[8] = tested on: NALM-6; assay: Cytotoxicity against human NALM6 cells incubated for 3 days by CellTiter-Glo luminescent assay; assay type: functional, cell-based; conditions: NALM-6, 72 h; procedure, shortened: as §1
[9] = species on record: Homo sapiens; assay: Inhibition of CBP KIX domain (unknown origin) binding to BODIPY-labeled phosphorylated CREB KID domain (unknown origin) interaction pre-incubated for 30 mins by fluorescence polarization assay
Procedure, shortened: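 Fluorescence polarization with BODIPY-labeled phosphorylated CREB KID domain and the CBP KIX domain. Polarization reports the degree of KIX-KID binding.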

Row | SMILES | IC50 [1] [nM] | IC50 [2] [nM] | IC50 [3] [nM] | IC50 [4] [nM] | half-life [5] [min] | half-life [6] [min] | IC50 [7] [nM] | IC50 [8] [nM] | inhibition [9]
1 | COc1cccc(O)c1C(=O)Nc1ccc(C#N)cc1 | > 10000 | > 10000 | > 7000 | – | – | – | – | – | –
2 | N#Cc1ccc(NC(=O)c2cc3ccccc3cc2O)cc1 | 1580 | – | 4030 | > 10000 | 44.9 | 5.5 | – | – | –
3 | O=C(Nc1ccc([N+](=O)[O-])cc1Cl)c1cc(F)ccc1O | 280 | 490 | 1520 | – | – | – | 530 | 910 | –
4 | N#Cc1ccc(NC(=O)c2cc(Cl)ccc2O)c(Cl)c1 | 500 | 860 | – | – | – | – | 620 | 730 | –
5 | N#Cc1cc(Cl)ccc1NC(=O)c1ccc2cccnc2c1O | 790 | 3540 | – | – | – | – | 170 | 280 | –
6 | O=C(Nc1ccc(C(F)(F)F)cc1)c1ccc2cccnc2c1O | 680 | 3510 | – | – | – | – | 550 | 380 | –
7 | O=C(Nc1ccc(C(F)(F)F)cc1)c1ccc(C(F)(F)F)cc1O | 380 | 780 | – | – | – | – | 820 | 1120 | –
8 | O=C(Nc1ccc(C(F)(F)F)cc1)c1cc(F)ccc1O | 490 | 1700 | – | – | – | – | 580 | 2090 | –
9 | O=C(Nc1cccc(OC(F)(F)F)c1)c1cc(F)ccc1O | 730 | 830 | – | – | – | – | 700 | 1370 | –
10 | O=C(Nc1ccc(C(F)(F)F)cc1)c1ccc(Br)cc1O | 360 | 340 | – | – | – | – | 500 | 690 | –
11 | N#Cc1ccc(NC(=O)c2cc(Br)ccc2O)cc1 | 620 | 1290 | 3030 | – | – | – | – | – | –
12 | O=C(Nc1cccc(C(F)(F)F)c1)c1cc(F)ccc1O | 970 | 1010 | – | – | – | – | 840 | 1800 | –
13 | O=C(Nc1ccc(OC(F)(F)F)c(Cl)c1)c1cc(Cl)ccc1O | 450 | 460 | – | – | – | – | 840 | 1050 | –
14 | O=C(Nc1ccc(Cl)c(C(F)(F)F)c1)c1cc(F)ccc1O | 600 | 540 | – | – | – | – | 530 | 970 | –
15 | O=C(Nc1cc(C(F)(F)F)cc(C(F)(F)F)c1)c1cc(Cl)c(-c2ccccc2)cc1O | 790 | 430 | – | – | – | – | 540 | 560 | –
16 | O=C(Nc1cc(C(F)(F)F)cc(C(F)(F)F)c1)c1ccc(-c2ccccc2)cc1O | 1140 | 860 | – | – | – | – | 1240 | 1580 | –
17 | O=C(Nc1cc(C(F)(F)F)cc(C(F)(F)F)c1)c1cc(Br)ccc1O | 290 | 300 | 1240 | > 10000 | 52 | 29.1 | 350 | 590 | Active

Reference: ChEMBL document CHEMBL4385626, “SAR optimization studies on modified salicylamides as a potential treatment for acute myeloid leukemia through inhibition of the CREB pathway” (Bioorg Med Chem Lett, 2019)
